Test results as given in ChEMBL document CHEMBL3632596, “Novel Potent N-Methyl-d-aspartate (NMDA) Receptor Antagonists or σ1 Receptor Ligands Based on Properly Substituted 1,4-Dioxane Ring” (J Med Chem, 2015).
The source made the active and inactive calls. No cut-off for these calls is given here.

Legend:
[1] = biological target: T1, Glutamate NMDA receptor; GRIN1/GRIN2A (Homo sapiens, UniProt Q05586+Q12879); assay: Antagonist activity against NR1-1a/NR2A NMDA receptor (unknown origin) expressed in mouse recombinant L(tk-) cells assessed as inhibition of glycine and glutamate induced excitotoxicity incubated for 12 hrs by LDH assay; format: cell-based
T1 sequence (Q12879 whole entry, other chains not shown): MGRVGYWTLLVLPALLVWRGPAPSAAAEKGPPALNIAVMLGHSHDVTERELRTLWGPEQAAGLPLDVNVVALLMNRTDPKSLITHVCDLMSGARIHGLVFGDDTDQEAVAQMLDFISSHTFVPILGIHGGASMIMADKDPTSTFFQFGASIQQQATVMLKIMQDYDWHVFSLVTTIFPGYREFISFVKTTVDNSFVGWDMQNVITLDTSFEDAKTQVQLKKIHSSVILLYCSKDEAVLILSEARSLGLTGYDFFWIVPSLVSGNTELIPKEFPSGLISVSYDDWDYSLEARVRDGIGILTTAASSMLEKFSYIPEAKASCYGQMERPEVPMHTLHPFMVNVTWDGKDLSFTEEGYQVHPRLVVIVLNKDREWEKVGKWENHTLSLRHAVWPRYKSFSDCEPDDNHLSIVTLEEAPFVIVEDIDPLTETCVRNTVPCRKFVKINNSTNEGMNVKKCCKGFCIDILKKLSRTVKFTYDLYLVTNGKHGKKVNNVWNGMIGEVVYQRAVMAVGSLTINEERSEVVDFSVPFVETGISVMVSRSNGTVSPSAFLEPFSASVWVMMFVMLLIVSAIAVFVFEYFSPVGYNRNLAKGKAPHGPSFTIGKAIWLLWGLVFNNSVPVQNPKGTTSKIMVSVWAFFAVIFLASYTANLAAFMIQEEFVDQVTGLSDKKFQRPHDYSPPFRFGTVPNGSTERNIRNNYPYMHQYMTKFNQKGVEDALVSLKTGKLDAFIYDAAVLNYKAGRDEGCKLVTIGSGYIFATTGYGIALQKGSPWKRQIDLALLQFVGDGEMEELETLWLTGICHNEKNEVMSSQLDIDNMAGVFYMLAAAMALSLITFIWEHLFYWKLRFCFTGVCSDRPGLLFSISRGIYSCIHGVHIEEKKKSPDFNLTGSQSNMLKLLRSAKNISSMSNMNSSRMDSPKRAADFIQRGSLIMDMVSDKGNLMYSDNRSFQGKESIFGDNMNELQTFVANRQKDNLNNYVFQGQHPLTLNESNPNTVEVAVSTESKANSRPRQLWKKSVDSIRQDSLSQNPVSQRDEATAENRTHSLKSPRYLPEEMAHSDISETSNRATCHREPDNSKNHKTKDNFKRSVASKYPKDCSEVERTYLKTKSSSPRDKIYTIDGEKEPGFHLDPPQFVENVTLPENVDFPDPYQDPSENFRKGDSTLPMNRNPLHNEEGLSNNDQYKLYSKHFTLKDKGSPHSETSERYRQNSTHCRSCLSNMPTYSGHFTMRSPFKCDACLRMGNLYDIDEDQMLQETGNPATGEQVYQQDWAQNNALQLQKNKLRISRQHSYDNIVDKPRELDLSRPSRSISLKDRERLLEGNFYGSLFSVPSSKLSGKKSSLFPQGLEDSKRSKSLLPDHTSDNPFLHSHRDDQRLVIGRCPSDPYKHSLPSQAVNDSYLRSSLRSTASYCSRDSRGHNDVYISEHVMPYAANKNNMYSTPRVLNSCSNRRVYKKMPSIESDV
Outline: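 Mouse fibroblast L(tk-) cells stably carrying a dexamethasone-inducible vector encoding GluN1a and GluN2A. Receptor expression was induced with dexamethasone in the presence of ketamine to limit cell damage. Cells were exposed to (S)-glutamate, glycine and a range of test concentrations for 12 h. Cell death was read as LDH released from lysed cells, measured by formazan dye formation.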

[2] = Displacement of [3H]DTG from sigma2 receptor in rat liver membranes incubated for 120 mins by scintillation counting method in presence of pentazocine; format: cell membranes, Membrane
Outline: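 σ2 binding on rat liver membranes using the nonselective radioligand [3H]-DTG. […] Nonspecific binding defined with 10 µM unlabelled DTG. Affinity reported as Ki.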

[3] = Displacement of [3H]MK801 from NMDA receptor PCP binding site in guinea pig brain cortex membranes incubated for 120 mins by scintillation counting method; format: cell membranes, Cavia porcellus
[4] = biological target: Sigma non-opioid intracellular receptor 1 (Cavia porcellus, UniProt Q60492); assay: Displacement of [3H]-(+)-pentazocine from sigma 1 receptor in guinea pig brain membranes incubated for 120 mins by scintillation counting method in the presence of pentazocine; format: cell membranes, Membrane
Chain of Sigma non-opioid intracellular receptor 1 (Q60492 whole entry): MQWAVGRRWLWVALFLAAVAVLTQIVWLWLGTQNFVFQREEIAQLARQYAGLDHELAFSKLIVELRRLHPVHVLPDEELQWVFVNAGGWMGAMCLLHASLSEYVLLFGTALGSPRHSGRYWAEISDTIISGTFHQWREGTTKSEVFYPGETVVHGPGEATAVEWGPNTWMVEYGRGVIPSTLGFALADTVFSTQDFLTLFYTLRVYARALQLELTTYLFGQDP

[5] = system: Mus musculus; assay: Potentiation of morphine-induced antinociception in CD-1 mouse assessed as increase in latency time at 30 mg/kg, sc dosed 30 mins before morphine injection and measured 30 to 90 mins post morphine injection by hot plate test; format: functional, organism-based
[6] = system: Mus musculus; assay: Antinociceptive activity in CD-1 mouse assessed as increase in latency time at 50 mg/kg, sc incubated for 30 mins by hot plate test; format: functional, organism-based
Outline: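 Hot plate test in mice with test compound given alone s.c. at doses up to 50 mg/kg. Reaction latency read out as %MPE.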

[7] = Selectivity index, ratio of Ki for sigma2 receptor in rat liver membranes to Ki for sigma 1 receptor in guinea pig brain membranes; format: cell membranes
[8] = system: Mus musculus; assay: Potentiation of morphine-induced antinociception in CD-1 mouse assessed as increase in latency time at 50 mg/kg, sc dosed 30 mins before morphine injection and measured 60 mins post morphine injection by hot plate test; format: functional, organism-based
[9] = biological target: T1, Glutamate NMDA receptor; GRIN1/GRIN2A; assay: Binding affinity to NMDA receptor (unknown origin); format: protein-complex assay
Outline: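 PCP site of the NMDA receptor in pig brain cortex membranes. Competition binding against [3H]-(+)-MK-801. Nonspecific binding was defined with a large excess of unlabelled (+)-MK-801. Values are reported as Ki.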

| SMILES | Ki [2] [nM] | Ki [3] [nM] | Ki [4] [nM] | further results |
| --- | --- | --- | --- | --- |
| NCC1COCC(c2ccccc2)(c2ccccc2)O1 (stereo not given) | 5800 | 712 | > 10000 | IC50 [1]: 24.2 nM |
| NCCC1COCC(c2ccccc2)(c2ccccc2)O1 (stereo not given) | > 10000 | > 10000 | > 10000 | – |
| NCC1COC(c2ccccc2)(c2ccccc2)CO1 (stereo not given) | > 10000 | > 10000 | 1400 | – |
| NCCC1COC(c2ccccc2)(c2ccccc2)CO1 (stereo not given) | > 10000 | > 10000 | > 10000 | – |
| c1ccc(CNCC2COCC(c3ccccc3)(c3ccccc3)O2)cc1 (stereo not given) | 1600 | > 10000 | 4900 | – |
| c1ccc(CNCCC2COCC(c3ccccc3)(c3ccccc3)O2)cc1 (stereo not given) | > 10000 | > 10000 | 502 | – |
| c1ccc(CNCC2COC(c3ccccc3)(c3ccccc3)CO2)cc1 (stereo not given) | 1000 | > 10000 | 7.37 | Activity [5]: inactive; Activity [6]: inactive; Ratio Ki [7]: 136; Activity [8]: Active |
| c1ccc(CNCCC2COC(c3ccccc3)(c3ccccc3)CO2)cc1 (stereo not given) | 841 | > 10000 | 297 | – |
| c1ccc(CNCC2CCOC(c3ccccc3)(c3ccccc3)O2)cc1 (stereo not given) | 111 | > 10000 | 3000 | – |
| NC[C@@H]1COC[C@H](c2ccccc2)O1 (racemic) | > 10000 | > 10000 | > 10000 | – |
| NC[C@H]1COC[C@H](c2ccccc2)O1 (racemic) | > 10000 | > 10000 | > 10000 | – |
| CC[C@]1(c2ccccc2)COC[C@@H](CN)O1 (racemic) | > 10000 | > 10000 | > 10000 | – |
| CC[C@]1(c2ccccc2)COC[C@H](CN)O1 (racemic) | > 10000 | > 10000 | > 10000 | – |
| NC[C@@H]1COC[C@@](c2ccccc2)(C2CCCCC2)O1 (racemic) | > 10000 | 893 | > 10000 | IC50 [1]: 71.2 nM |
| NC[C@H]1COC[C@@](c2ccccc2)(C2CCCCC2)O1 (racemic) | 2500 | 413 | > 10000 | IC50 [1]: 17.7 nM |
| NC[C@@H]1CO[C@H](c2ccccc2)CO1 (racemic) | > 10000 | > 10000 | > 10000 | – |

| SMILES | Ki [2] [nM] | Ki [3] [nM] | Ki [4] [nM] | further results |
| --- | --- | --- | --- | --- |
| NC[C@H]1CO[C@H](c2ccccc2)CO1 (racemic) | > 10000 | > 10000 | > 10000 | – |
| c1ccc(CNC[C@@H]2COC[C@H](c3ccccc3)O2)cc1 (racemic) | > 10000 | > 10000 | 155 | – |
| c1ccc(CNC[C@H]2COC[C@H](c3ccccc3)O2)cc1 (racemic) | 4300 | > 10000 | 542 | – |
| CC[C@]1(c2ccccc2)COC[C@@H](CNCc2ccccc2)O1 (racemic) | > 10000 | > 10000 | 543 | – |
| CC[C@]1(c2ccccc2)COC[C@H](CNCc2ccccc2)O1 (racemic) | > 10000 | > 10000 | 607 | – |
| c1ccc(CNC[C@@H]2COC[C@@](c3ccccc3)(C3CCCCC3)O2)cc1 (racemic) | 4900 | > 10000 | 1500 | – |
| c1ccc(CNC[C@H]2COC[C@@](c3ccccc3)(C3CCCCC3)O2)cc1 (racemic) | > 10000 | > 10000 | 2700 | – |
| c1ccc(CNC[C@@H]2CO[C@H](c3ccccc3)CO2)cc1 (racemic) | 698 | > 10000 | 192 | – |
| c1ccc(CNC[C@@H]2CO[C@@H](c3ccccc3)CO2)cc1 (racemic) | > 10000 | > 10000 | 37 | Ratio Ki [7]: > 270 |
| c1ccc(CNC[C@@H]2CCO[C@H](c3ccccc3)O2)cc1 (racemic) | 174 | > 10000 | 314 | – |
| c1ccc(C2(c3ccccc3)OC[C@H]([C@@H]3CCCCN3)O2)cc1 [DEXOXADROL] | – | – | – | IC50 [1]: 9.7 nM; Ki [9]: […] |
| Cc1ccccc1NC(=N)Nc1ccccc1C [DITOLYLGUANIDINE] | 64 | – | – | – |
| CN[C@]1(c2ccccc2Cl)CCCCC1=O [ESKETAMINE] | – | 419 | – | IC50 [1]: 11.4 nM |
| CC[C@]1(c2ccccc2)OC[C@H]([C@@H]2CCCCN2)O1 [ETOXADROL] | – | 22 | – | Ki [9]: 22 nM |
| c1ccc(C2(N3CCCCC3)CCCCC2)cc1 [PHENCYCLIDINE] | – | 28 | – | IC50 [1]: 11.8 nM |
